The values below come from ChEMBL document CHEMBL1125410, “Selective irreversible inhibitors of aldose reductase” (J Med Chem, 1992).

In test [1] the target is Aldo-keto reductase family 1 member B1 (Rattus norvegicus) (UniProt P07943). Kind of test: Protection by the compound of irreversible inhibition of Rat Lens Aldose reductase by [5-(2-Iodo-acetyl)-1,3-dioxo-1H,3H-benzo[de]isoquinolin-2-yl]-acetic acid(0.1 mM) at 0.01 mM concentration. Format: functional. In short, it runs like this: (§1)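 Rat lens aldose reductase was desalted into 0.1 M phosphate (pH 7.4). The enzyme was preincubated 5 min with the reversible inhibitor, then the iodoacetamide label was added for a further 5 min. Unreacted reagent was removed by desalting into buffer with 10 mM 2-mercaptoethanol, BSA was added, and residual activity was read by NADPH loss at 340 nm. Runs were at least triplicate and averaged.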

Test [2] is described as follows: Ratio of IC50(RKALR) vs IC50(RLAR).
Test [3] deals with Aldo-keto reductase family 1 member B1 (Rattus norvegicus, UniProt P07943). The experiment in a line: Compound was evaluated for the inhibition of Rat Lens Aldose reductase (RLAR). In outline:
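Purified rat lens aldose reductase and rat kidney aldehyde reductase, each homogeneous on SDS-PAGE. The 1.0 mL assay held equal enzyme units in 0.10 M Na,K phosphate (pH 6.2), 0.3 mM NADPH, 10 mM DL-glyceraldehyde and inhibitor. The NADPH decrease at 340 nm was followed over 4 min, with no-substrate absorbance controls. IC50 is given as mean ± SD.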

Test [4] concerns the target Aldo-keto reductase family 1 member B1 (Rattus norvegicus) (UniProt P07943). Kind of test: Protection by the compound of irreversible inhibition of Rat Lens Aldose reductase by [5-(2-Iodo-acetyl)-1,3-dioxo-1H,3H-benzo[de]isoquinolin-2-yl]-acetic acid(0.01 mM) at 0.1 mM concentration. Type of test: functional. In short, it runs like this:
as §1

Test [5] has the same target. The experiment in a line: Protection by the compound of irreversible inhibition of Rat Lens Aldose reductase by [5-(2-Iodo-acetyl)-1,3-dioxo-1H,3H-benzo[de]isoquinolin-2-yl]-acetic acid(0.01 mM) at 0.01 mM concentration. Type of test: functional. In outline:
as §1

The target is the same in test [6]. Kind of test: Protection by the compound of irreversible inhibition of Rat Lens Aldose reductase by [5-(2-Iodo-acetyl)-1,3-dioxo-1H,3H-benzo[de]isoquinolin-2-yl]-acetic acid(0.1 mM) at 0.1 mM concentration. Type of test: functional. In short, it runs like this:
as §1

Test [7] shares this target. Kind of test: Protection by the compound of irreversible inhibition of Rat Lens Aldose reductase by [5-(2-Iodo-acetyl)-1,3-dioxo-1H,3H-benzo[de]isoquinolin-2-yl]-acetic acid(0.01 mM) at 1 mM concentration. Type of test: functional. In outline: as §1
Test [8] has the same target. The experiment in a line: Protection by the compound of irreversible inhibition of Rat Lens Aldose reductase by [5-(2-Iodo-acetyl)-1,3-dioxo-1H,3H-benzo[de]isoquinolin-2-yl]-acetic acid(0.1 mM) at 1 mM concentration. Format: functional. In outline: as §1
In test [9] the test system is Aldehyde reductase AKR1A1 (Rattus norvegicus). Kind of test: Compound was evaluated for irreversible inhibition of Rat kidney Aldehyde reductase (RKALR) at 10e-4 M.
For test [10], the target named is Aldo-keto reductase family 1 member B1 (Rattus norvegicus) (UniProt P07943). The experiment in a line: Compound was evaluated for irreversible inhibition of Rat Lens Aldose reductase (RLAR) at 10e-4 M. In outline: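 Each purified reductase was desalted into 0.1 M phosphate (pH 7.4) to remove glycerol and 2-mercaptoethanol. Enzyme (ca. 0.3 unit/mL) was exposed to inhibitor or buffer alone for 15 min at room temperature. A 400 µL aliquot was then desalted into pH 7.0 phosphate with 10 mM 2-mercaptoethanol, and BSA was added. The eluate was kept on ice, and residual activity was read from NADPH loss at 340 nm with DL-glyceraldehyde. Runs were at least triplicate and averaged.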

On to `CC(=O)Nc1cc2c3c(cccc3c1)C(=O)N(CC(=O)O)C2=O`, for which the Protection amounted to 17% in test [1]; 43% in test [4]; 11% in test [5]; 19% in test [6]; 100% in [7]; 39% in test [8]. Besides, the Ratio in test [2] came to 10. The compound further had a concentration for half-maximal inhibition (IC50) in test [3] of 0.64 µM.

`O=C(O)CN1C(=O)c2cccc3cc(N=C=S)cc(c23)C1=O` had an inhibition in test [9] of 0%.

Turning to `O=C(O)CN1C(=O)c2cccc3cc(NC(=O)CBr)cc(c23)C1=O`, the Ratio in test [2] is 13 Ratio. In addition, in test [3], the half-maximal inhibitory concentration (IC50) was determined as 0.6 µM. The same compound returned an inhibition in test [10] of 46%.

In [10], `O=C(O)CN1C(=O)c2cccc3cc(C(=O)CI)cc(c23)C1=O` came in with an inhibition of 89%.
